Screening results deposited in PubChem by Sanford-Burnham Center for Chemical Genomics.
Only some compounds are listed: those with a hit (about 3.3% of all), similar ones and a draw of the others.
SENP7 block = blocks the human protease SENP7; inhibition, % at 5 µM; recombinant SENP7, Z-RLRGG-aminoluciferin luminescence, 40 min; Q9BQF6; 330,000 compounds, 1.5% hits;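 active means inhibition above about 50% at the single test dose, limit read from the data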
Target sequence (Q9BQF6 706-1050 limits assumed): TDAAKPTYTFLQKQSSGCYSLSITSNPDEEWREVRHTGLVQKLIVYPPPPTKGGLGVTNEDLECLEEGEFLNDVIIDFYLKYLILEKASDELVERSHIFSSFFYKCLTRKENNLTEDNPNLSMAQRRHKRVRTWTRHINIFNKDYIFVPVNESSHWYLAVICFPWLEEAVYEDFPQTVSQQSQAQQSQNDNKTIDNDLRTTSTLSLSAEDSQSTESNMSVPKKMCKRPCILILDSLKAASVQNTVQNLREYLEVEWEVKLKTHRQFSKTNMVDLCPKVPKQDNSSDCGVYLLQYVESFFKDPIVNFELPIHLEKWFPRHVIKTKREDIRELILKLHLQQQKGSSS
SENP8 block-1 = SENP8 protease inhibition | 330,000 compounds, 1.2% hits | inhibition, % at 10 µM | purified SENP8, Z-RLRGG-aminoluciferin cleavage, luminescence | AID 2540; in the data active means inhibition above about 50%
SENP1 inh = SENP1 (human) catalytic domain inhibition. 360,000 compounds, 0.21% hits. Q9P0U3. inhibition, % at 10 µM. recombinant SENP1 catalytic domain, CyPet-SUMO1-YPet FRET cleavage. AID 624204;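 active means inhibition at least 30% at 10 µM, raw YFP signal under a set limit, fluorescence ratio 0.5 to 1.5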
Target sequence (Q9P0U3 419-644 limits assumed): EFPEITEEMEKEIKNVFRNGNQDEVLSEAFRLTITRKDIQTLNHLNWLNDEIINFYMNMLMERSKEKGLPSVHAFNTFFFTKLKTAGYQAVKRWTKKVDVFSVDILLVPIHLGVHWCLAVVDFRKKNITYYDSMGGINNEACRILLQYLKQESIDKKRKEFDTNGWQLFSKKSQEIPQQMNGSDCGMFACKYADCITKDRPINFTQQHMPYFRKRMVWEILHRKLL
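Assay system: hSENP1 catalytic domain, recombinant. Amount: SENP1 enzyme, 20 pM final. Schedule: 50 min reaction, RT, dark. Technique: FRET, CFP and YFP emission. Control set: no-enzyme wells low, DMSO-plus-enzyme wells high control.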
SENP8 block-2 = SENP8 (human) protease inhibition; Q96LD8; recombinant SENP8, Nedd8 substrate fluorescence; inhibition, % at 20 µM; 360,000 compounds, 0.64% hits; AID 602440; in the data active means inhibition mostly above about 40%, no sharp cut-off; inactive means mostly below about 27%
CendR NRP1 mod = NRP-1/CendR interaction modulation; O14786; FAM-RPARPAR peptide binding to NRP-1, fluorescence polarization; inhibition, % at 25 µM; 360,000 compounds, 0.85% hits;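 active means inhibition or corrected inhibition above about 18%, plus a signal ratio from 0.5 to 1.5, limit read from the data, passing the limit was not always enough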
SENP6 block = blocks the human protease SENP6; Q9GZR1; inhibition, % at 10 µM; Recombinant SENP6 catalytic domain, aminoluciferin luminescence; 330,000 compounds, 1.8% hits;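 active means inhibition above about 50% at the single tested dose, limit read from the data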
A number is an active result; 0 = inactive; - = no result shown.

SMILES	SENP7 block	SENP8 block-1	SENP1 inh	SENP8 block-2	CendR NRP1 mod	SENP6 block
COc1ccc(NC(C)=O)cc1NC(C)C(=O)Nc1ccc(S(=O)(=O)N2CCCCC2)cc1 (stereo unspecified)	0	0	0	0	0	0
CCCNC(=O)c1cc(C2CCCCN2C(=O)c2cc(OC)c(C)c(OC)c2)on1 (stereo unspecified)	-	-	0	0	0	-
CCCN1CCC(=O)N([C@H](CSc2ccc(Br)cc2)c2ccccc2)CC1	0	0	0	0	24.0	0
O=C(Oc1ccc(Br)cc1C(=S)N1CCCCC1)c1cc([N+](=O)[O-])cc([N+](=O)[O-])c1	0	0	0	44	0	0
COc1ccc(NC(=S)NC(NC(=O)CCl)C(Cl)(Cl)Cl)c([N+](=O)[O-])c1 (stereo unspecified)	0	0	0	52	0	0
CSCCC(c1nc2ccccc2[nH]1)n1c(/C=C/c2ccc(F)c(F)c2)nc2ccccc21 (stereo unspecified)	-	-	0	0	0	-
COc1cc(NC(=O)CN2C(=O)COc3ccccc32)cc(OC)c1	-	-	0	0	0	-
Cc1ccc2oc(=O)n(CCOc3ccccc3C)c2c1	0	0	0	0	38	0
Cc1c(CC(=O)NCCC(=O)O)c(=O)oc2cc3occ(-c4ccccc4)c3cc12	0	0	0	0	0	0
NC(=O)CC[C@H](NC(=O)c1ccc(F)cc1)C(=O)N1CCN(Cc2ccc3c(c2)OCO3)CC1	0	0	0	0	20.6	0
O=C(Nc1ccccc1)O[C@@H]1C[C@H]2CCCC(=O)N3CC[C@@H](C1)[C@@H]23	-	-	0	0	0	-
CCO[C@@H]1c2c(ccc3ccc(=O)oc23)OC(C)(C)[C@@H]1O	0	0	0	0	31.5	0
Cc1ccccc1CN1[C@@H](Cc2ccccc2)COCCS1(=O)=O	0	0	0	0	25.6	0
O=C(C1CCN(S(=O)(=O)c2ccc(Br)s2)CC1)N1CCc2ccccc21	0	0	0	0	43.3	0
CCCNC(=S)Nc1ccc(CC(=O)OC)cc1	0	0	0	0	23.5	0
CCOC(=O)c1ccc(NC(=O)c2ncn3c2C(=O)NC[C@@H]3C)cc1	-	-	0	0	0	-
CC(=O)Nc1ccc(NC(=O)C2CC(=O)N(c3ccc(Cl)cc3)C2)cc1 (stereo unspecified)	0	0	0	0	27.5	0
O=C1C(Nc2ccccc2)=C/C(=N/S(=O)(=O)c2cccs2)c2ccccc21	-	-	0	83	0	-
C=CCN(CC=C)Cc1cc(=O)oc2cc(C)cc(C)c12	-	-	0	0	0	-
COc1cc(NC(=O)Nc2nc(C(N)Cc3ccc(C(F)(F)F)cc3)cs2)cc(OC)c1OC (stereo unspecified)	-	-	0	0	0	-
Cc1cccc(NC(=O)c2cc(S(=O)(=O)c3ccccc3)ccc2Cl)c1	0	0	0	0	34	0
Cc1ccc2c(c1)-c1c(ssc1=S)C(C)(C)N2C(=O)CSc1nncn1C	0	0	0	43	0	0
N#Cc1c(NC(=O)c2ccccc2Cl)n(Cc2ccccc2)c2nc3ccccc3nc12	-	-	0	0	0	-
N#CCCN(CCC#N)S(=O)(=O)c1ccc(C(=O)Nc2nnc(C3=COCCO3)o2)cc1	0	0	0	0	0	0
CC(C)(C)n1nnnc1C(c1ccccc1)N1CCN(CCN2CCOCC2)CC1 (stereo unspecified)	-	-	0	0	0	-
SMILES	SENP7 block	SENP8 block-1	SENP1 inh	SENP8 block-2	CendR NRP1 mod	SENP6 block
Nc1c(C(=O)NCc2ccc(F)cc2)c2nc3ccccc3nc2n1CCCN1CCOCC1	57.3	80.2	0	0	0	78.2
Cc1noc(C)c1S(=O)(=O)NCc1cccc(Cl)c1	0	0	0	0	0	0
COc1cc(OC)cc(C(=O)Nc2ncc3c(n2)CC(C)CC3=O)c1 (stereo unspecified)	0	0	0	0	35	0
CCOC(=O)C1CCN(C(=O)C2CCN(C(=O)c3ccc([N+](=O)[O-])cc3)CC2)CC1	0	0	0	0	24	0
Cc1ccc(S(=O)(=O)Nc2ccc3c(c2)C(=O)N([C@@H](C)CO)C[C@@H](C)[C@@H](CN(C)CC2CC2)OCCCC[C@@H](C)O3)cc1	-	-	0	0	0	-
O=C(Nc1ccccc1)O[C@@H]1C[C@H]2CCC(=O)N3CC[C@@H](C1)[C@@H]23	59.8	54.6	-	-	-	56.4
c1ccc(-c2cc3cc4c(cc3cn2)OCO4)cc1	89.9	80.1	0	0	0	86.4
CC1(c2ccc3noc(-c4ccc(F)cc4)c3c2)OCCO1	0	0	0	0	27	0
CN(C)c1ccc(C(=O)OCC(=O)c2ccc[nH]2)cc1	0	0	0	0	0	0
COC(=O)[C@H](C)NC(=O)Nc1ccccc1F	0	0	0	0	0	0
CCOC(=O)C1=CCN(S(=O)(=O)c2ccccc2C)C1c1cccc(C)c1 (stereo unspecified)	-	-	0	0	0	-
COc1ccc(NC(=O)Nc2cccc(C(F)(F)F)c2)cn1	0	0	0	0	28.0	0
COc1cccc(NC(=O)CN(C)C(=O)C(CCSC)NC(=O)c2ccco2)c1 (stereo unspecified)	0	0	0	0	18	0
CCN(CC)c1ccc(/C=c2\sc3nnc(-c4ccccc4Cl)n3c2=O)cc1	0	0	0	61.3	0	0
CCCS(=O)(=O)N1CCC(Cc2ccc(OC)cc2)(C(=O)OCC)CC1	0	0	0	0	39.3	0
CCOc1ccccc1NC(=O)Cn1cnc2c(cnn2-c2ccc(C)c(C)c2)c1=O	0	0	0	0	38	0
CC(=O)Oc1ccc(Oc2ccc(-c3noc(C)n3)cc2)cc1	0	0	0	0	0	0
COc1ccc(-c2csc3ncnc(N4CCN(c5ccc(OC)cc5)CC4)c23)cc1	0	0	0	0	0	0
CCOC1=C2[C@@H](CN(S(=O)(=O)c3ccc(C)cc3)[C@H]2c2ccc(CC)cc2)[C@H]2C(=O)N(C)C(=O)[C@H]2C1	-	-	0	0	0	-
Fc1ccc(C2=Nc3cccc4cccc(c34)N2)cc1	0	0	0	0	0	0
O=S(=O)(c1ccccc1)c1cnc2ccccc2c1	0	0	0	0	26.5	0
Clc1ccc(C(c2cccs2)N2CCNCC2)cc1 (stereo unspecified)	-	-	0	0	0	-
CC(C)=CCC[C@H](C)C[C@@H]1Cc2[nH][nH]c(=O)c2[C@H](c2ccc(F)cc2)O1	-	-	0	0	0	-
CC1(C)S[C@@H]2[C@H](NC(=O)COc3ccccc3)C(=O)N2C1C(=O)OCC1CCCCC1 (stereo partly specified)	0	0	0	0	25	0
COc1ccc(C(C)(C)C)cc1NC(=O)COC(=O)CN1C(=O)NC2(CCCCC2C)C1=O (stereo unspecified)	0	0	0	0	0	0
Cc1ccc(S(=O)(=O)N2CCC(=O)N(CCOC(=O)Nc3ccccc3C)CC2)cc1	0	0	0	0	19.2	0
Cc1ccccc1-c1cnn(-c2cccc([N+](=O)[O-])c2)c1N	0	0	0	0	0	0
COc1ccc(-c2cc(C(=O)NC(Cc3cc4ccccc4[nH]3)C(=O)O)c(C)o2)cc1OC (stereo unspecified)	0	0	0	0	0	0
